Laboratory results as given in ChEMBL document CHEMBL2346552, “A novel metformin derivative, HL010183, inhibits proliferation and invasion of triple-negative breast cancer cells” (Bioorg Med Chem, 2013).
Counter-ions that a name gives are not always drawn. Activity calls are given as the source filed them. The rule behind the calls is not given here.

What was measured:
MDA-MB-231 [1] = assay: Induction of apoptosis in triple-negative human MDA-MB-231 cells assessed as early apoptotic cells at 10 mM after 24 hrs by annexin V-FITC/propidium iodide staining-based flow cytometric analysis relative to control; assay type: functional
Outline: (§1)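 MDA-MB-231 cells treated 24 h at 0.1 or 10 mM were stained with FITC-annexin V and propidium iodide and analyzed by flow cytometry. Quadrants: annexin−/PI− viable; annexin+/PI− early apoptotic; PI+ late apoptotic/necrotic.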

Hs-578T [2] = assay: Cytotoxicity against triple-negative human Hs578T cells assessed as growth inhibition after 24 hrs by MTT assay; assay type: functional, cell-based
Mus musculus [3] = assay: Toxicity in BALB/c athymic nude mouse xenografted with triple-negative human MDA-MB-231 cells assessed as body weight change at 500 mg/kg, po qd measured for 35 days relative to vehicle-treated control; assay type: organism-based; parameters: dose 500 mg/kg, route oral; details: in vivo, 840 h
Outline: (§2)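 MDA-MB-231 s.c. xenograft in nude mice (n = 6), dosed orally by gavage once daily for 35 days at 25–100 or 500 mg/kg. Body weights were recorded three times weekly and compared with vehicle-treated mice.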

MDA-MB-231 [4] = assay: Cytotoxicity against triple-negative human MDA-MB-231 cells assessed as growth inhibition after 24 hrs by MTT assay; assay type: functional, cell-based; details: MDA-MB-231, 24 h
MDA-MB-231 [5] = assay: Induction of apoptosis in triple-negative human MDA-MB-231 cells assessed as dead cells at 10 mM after 24 hrs by annexin V-FITC/propidium iodide staining-based flow cytometric analysis relative to control; assay type: functional
Outline: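 MDA-MB-231 cells grown in DMEM at 37 °C, 5% CO2, then exposed for 24 h to agent dissolved in distilled water. Cells were stained at 1 × 10^6 cells/ml with FITC-annexin V and/or propidium iodide for flow cytometry and read as quadrant dot plots. Lower left is viable, lower right early apoptotic, upper quadrants late apoptotic/necrotic.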

MDA-MB-231 [6] = assay: Induction of apoptosis in triple-negative human MDA-MB-231 cells assessed as viable cells at 10 mM after 24 hrs by annexin V-FITC/propidium iodide staining-based flow cytometric analysis relative to control; assay type: functional; details: MDA-MB-231, 24 h, read-out: Activity; outline: as §1
MDA-MB-231 [7] = assay: Induction of apoptosis in triple-negative human MDA-MB-231 cells assessed as apoptotic cells at 10 mM after 24 hrs by annexin V-FITC/propidium iodide staining-based flow cytometric analysis relative to control; assay type: functional; outline: as §1
Hs-578T [8] = assay: Antiinvasive activity against triple-negative human Hs578T cells at 5 mM after 17 hrs by light microscopic analysis relative to control; assay type: functional
Hs-578T [9] = assay: Antiinvasive activity against triple-negative human Hs578T cells at 20 mM after 17 hrs by light microscopic analysis; assay type: functional, cell-based
Outline: (§3)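 Transwell invasion with polycarbonate filters. 5 × 10^4 Hs578T cells were placed in the upper chamber with drug, and the lower chamber held serum-free medium with 0.1% BSA plus drug. After 17 h, cells invaded to the filter underside were counted by light microscopy (400×) in 13 fields per filter. Each sample was run in triplicate.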

Hs-578T [10] = assay: Antiinvasive activity against triple-negative human Hs578T cells assessed as downregulation of MMP9 level at 5 to 20 mM after 24 hrs by gelatin zymogram assay; assay type: functional, cell-based
Outline: (§4)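 Hs578T cells were cultured 24 h in serum-free medium containing compound at 0.05–0.2 mM or 5–20 mM. Gelatinolytic activity of the conditioned medium was resolved by gelatin zymography (MMP-2 72 kDa, MMP-9 92 kDa). Relative band intensities were quantified by densitometry.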

Hs-578T [11] = assay: Antiinvasive activity against triple-negative human Hs578T cells at 10 mM after 17 hrs by light microscopic analysis; assay type: functional, cell-based; outline: as §3
Hs-578T [12] = assay: Antiinvasive activity against triple-negative human Hs578T cells assessed as downregulation of MMP2 level by immunoblot analysis; assay type: functional, cell-based
[13] = target: 5'-AMP-activated protein kinase catalytic subunit alpha-2 (Homo sapiens) (UniProt P54646); assay: Activation of AMPK in triple-negative human […] cells at 20 mM after 24 hrs by immunoblot analysis; assay type: cell-based
Chain of 5'-AMP-activated protein kinase catalytic subunit alpha-2 (Homo sapiens) (P54646 whole entry, looked up): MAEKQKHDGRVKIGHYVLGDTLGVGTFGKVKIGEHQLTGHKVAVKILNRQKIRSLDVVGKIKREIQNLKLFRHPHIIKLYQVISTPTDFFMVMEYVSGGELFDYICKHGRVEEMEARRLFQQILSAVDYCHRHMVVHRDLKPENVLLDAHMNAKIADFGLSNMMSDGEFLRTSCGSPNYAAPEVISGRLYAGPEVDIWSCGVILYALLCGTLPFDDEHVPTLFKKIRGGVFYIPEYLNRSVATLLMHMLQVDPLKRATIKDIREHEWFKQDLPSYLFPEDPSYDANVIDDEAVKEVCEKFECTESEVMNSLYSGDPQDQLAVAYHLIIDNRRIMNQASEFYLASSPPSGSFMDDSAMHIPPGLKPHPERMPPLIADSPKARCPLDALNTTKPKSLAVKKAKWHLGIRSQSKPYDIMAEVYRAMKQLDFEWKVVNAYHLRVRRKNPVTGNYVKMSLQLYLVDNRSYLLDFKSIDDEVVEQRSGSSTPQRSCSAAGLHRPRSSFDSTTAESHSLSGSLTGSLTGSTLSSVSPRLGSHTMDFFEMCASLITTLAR
Outline: (§5)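 Hs578T cells exposed to compound for 24 h at 0.05–0.2 mM or 5–20 mM. Lysates were made in Triton X-100 buffer (pH 7.4, NaF, EGTA, DTT, Na3VO4, protease inhibitors) and run on 10% SDS–PAGE. Immunoblots were probed with anti-phospho AMPK or anti-phospho mTOR antibody.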

Hs-578T [14] = assay: Antiinvasive activity against triple-negative human Hs578T cells assessed as downregulation of MMP2 level after 24 hrs by gelatin zymogram assay; assay type: functional, cell-based; outline: as §4
[15] = target: Serine/threonine-protein kinase mTOR (Homo sapiens) (UniProt P42345); assay: Inhibition of mTOR phosphorylation in triple-negative human […] cells at 20 mM after 24 hrs by immunoblot analysis; assay type: cell-based; outline: as §5
[16] = target: 5'-AMP-activated protein kinase catalytic subunit alpha-2 (Homo sapiens) (UniProt P54646); assay: Activation of AMPK in triple-negative human […] cells at 0.2 mM after 24 hrs by immunoblot analysis; assay type: cell-based; outline: as §5
MDA-MB-231 [17] = assay: Antitumor activity against triple-negative human MDA-MB-231 cells xenografted in BALB/c athymic nude mouse assessed as tumor growth inhibition at 25 mg/kg, po qd measured for 35 days relative to vehicle-treated control; assay type: functional; details: MDA-MB-231, 840 h, read-out: TGI
Outline: (§6)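 MDA-MB-231 cells (5 × 10^6 in 0.1 mL serum-free medium) were injected s.c. into the right lower flank of nude mice. At tumor volumes of 100–130 mm³, mice (n = 6) received oral gavage once daily for 35 days at 25, 50, 100 or 500 mg/kg. Caliper volumes, (length × width²)/2, were taken three times weekly. Inhibition was calculated versus the vehicle group.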

Hs-578T [18] = assay: Antiinvasive activity against triple-negative human Hs578T cells at 0.2 mM after 17 hrs by light microscopic analysis relative to control; assay type: functional; outline: as §3
MDA-MB-231 [19] = assay: Induction of apoptosis in triple-negative human MDA-MB-231 cells assessed as dead cells at 0.1 mM after 24 hrs by annexin V-FITC/propidium iodide staining-based flow cytometric analysis relative to control; assay type: functional
Outline: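 MDA-MB-231 cells grown in DMEM at 37 °C, 5% CO2, then exposed for 24 h to agent dissolved in DMSO. Cells were stained at 1 × 10^6 cells/ml with FITC-annexin V and/or propidium iodide and analysed by flow cytometry as quadrant dot plots. Lower left is viable, lower right early apoptotic, upper right/left late apoptotic/necrotic (membrane integrity lost).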

Hs-578T [20] = assay: Ratio of metformin IC50 to compound IC50 for triple-negative human Hs578T cells; assay type: functional
Outline: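 Hs578T cells were exposed to compounds for 24 h and viability was read by MTT (4 h, formazan dissolved in DMSO, OD 540 nm), in triplicate. The ratio uses IC50 values from this assay.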

[21] = target: Serine/threonine-protein kinase mTOR (Homo sapiens) (UniProt P42345); assay: Ratio of compound activity to metformin activity for inhibition of mTOR phosphorylation in triple-negative human […] cells; assay type: cell-based
[22] = target: Serine/threonine-protein kinase mTOR (Homo sapiens) (UniProt P42345); assay: Inhibition of mTOR phosphorylation in triple-negative human […] cells at 0.2 mM after 24 hrs by immunoblot analysis; assay type: cell-based; outline: as §5
Hs-578T [23] = assay: Ratio of compound activity to metformin activity for inhibition of triple-negative human Hs578T cells invasiveness; assay type: functional
MDA-MB-231 [24] = assay: Induction of apoptosis in triple-negative human MDA-MB-231 cells assessed as early apoptotic cells at 0.1 mM after 24 hrs by annexin V-FITC/propidium iodide staining-based flow cytometric analysis relative to control; assay type: functional; outline: as §1
[25] = target: 5'-AMP-activated protein kinase catalytic subunit alpha-2 (Homo sapiens) (UniProt P54646); assay: Ratio of compound activity to metformin activity for activation of AMPK in triple-negative human […] cells; assay type: cell-based
MDA-MB-231 [26] = assay: Antitumor activity against triple-negative human MDA-MB-231 cells xenografted in BALB/c athymic nude mouse assessed as tumor growth inhibition at 50 mg/kg, po qd measured for 35 days relative to vehicle-treated control; assay type: functional; details: MDA-MB-231, 840 h, read-out: TGI; outline: as §6
MDA-MB-231 [27] = assay: Ratio of compound activity to metformin activity for tumor growth inhibition of triple-negative human MDA-MB-231 cells xenografted in BALB/c athymic nude mouse; assay type: functional
Mus musculus [28] = assay: Toxicity in BALB/c athymic nude mouse xenografted with triple-negative human MDA-MB-231 cells assessed as body weight change at 25 to 100 mg/kg, po qd measured for 35 days relative to vehicle-treated control; assay type: organism-based; parameters: dose 25-100 mg/kg, route oral; details: in vivo, 840 h; outline: as §2
MDA-MB-231 [29] = assay: Antitumor activity against triple-negative human MDA-MB-231 cells xenografted in BALB/c athymic nude mouse assessed as tumor growth inhibition at 100 mg/kg, po qd measured for 35 days relative to vehicle-treated control; assay type: functional; details: MDA-MB-231, 840 h, read-out: TGI; outline: as §6
MDA-MB-231 [30] = assay: Induction of apoptosis in triple-negative human MDA-MB-231 cells assessed as apoptotic cells at 0.1 mM after 24 hrs by annexin V-FITC/propidium iodide staining-based flow cytometric analysis relative to control; assay type: functional; outline: as §1
MDA-MB-231 [31] = assay: Induction of apoptosis in triple-negative human MDA-MB-231 cells assessed as viable cells at 0.1 mM after 24 hrs by annexin V-FITC/propidium iodide staining-based flow cytometric analysis relative to control; assay type: functional; details: MDA-MB-231, 24 h, read-out: Activity; outline: as §1
Hs-578T [32] = assay: Antiinvasive activity against triple-negative human Hs578T cells assessed as downregulation of MMP9 level at 0.05 to 0.2 mM after 24 hrs by gelatin zymogram assay; assay type: functional, cell-based; outline: as §4
Hs-578T [33] = assay: Antiinvasive activity against triple-negative human Hs578T cells after 17 hrs by light microscopic analysis; assay type: functional, cell-based
Outline: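 Transwell filter invasion assay; serum-free medium with 0.1% BSA plus drug in the lower chamber, 5 × 10⁴ Hs578T cells plus drug in the upper chamber. Invaded cells on the underside of the filter counted by light microscopy at 400× after 17 h, thirteen fields per filter, each sample in triplicate. Hs578T cultured in DMEM at 37 °C, 5% CO₂.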

## CN(C)C(=N)NC(=N)N.Cl [METFORMIN HYDROCHLORIDE]
MDA-MB-231 [1]
  Activity: 1.8%
Hs-578T [2]
  IC50: 26.8 mM
Mus musculus [3]
  Activity: Non-toxic
MDA-MB-231 [4]
  IC50: 58.4 mM
MDA-MB-231 [5]
  Activity: 0.5%
MDA-MB-231 [6]
  viability at 10000 µM: 82.4%
MDA-MB-231 [7]
  Activity: 15.3%

## CN(C)C(=N)NC(=N)N.NCCCC(=O)O [listing 1 of 2 here]
Hs-578T [2]
  IC50: 9.1 mM
Hs-578T [8]
  inhibition at 5000 µM: 43.6%
MDA-MB-231 [4]
  IC50: 41.5 mM

## CC(C)C[C@H](CN)CC(=O)O.CN(C)C(=N)NC(=N)N [METFORMIN PREGABALIN SALT]
Hs-578T [2]
  IC50: 7.2 mM
Hs-578T [8]
  inhibition at 5000 µM: 64.6%
MDA-MB-231 [4]
  IC50: 17.7 mM

## CN(C)C(=N)NC(=N)N
Hs-578T [9]
  inhibition: Active
Hs-578T [10]
  Activity: inactive
Hs-578T [11]
  inhibition: inactive
Hs-578T [12]
  Activity: Dose-dependent effect
[13]
  Activity: Active
Hs-578T [14]
  Activity: Dose-dependent effect
[15]
  inhibition: Active

## CN(C)C(=N)NC(=N)N.NCC1(CC(=O)O)CCCCC1 [METFORMIN GABAPENTIN SALT]
Hs-578T [2]
  IC50: 4 mM
Hs-578T [8]
  inhibition at 5000 µM: 73.6%
MDA-MB-231 [4]
  IC50: 16.1 mM

## CCCc1ccccc1Nc1nc(N)nc(N(C)C)n1.Cl
[16]
  Activity: Active
MDA-MB-231 [17]
  inhibition in vivo at 25 mg/kg: 6.2%
Hs-578T [2]
  IC50: 0.28 mM
Hs-578T [18]
  inhibition at 200 µM: 36.6%
MDA-MB-231 [19]
  Activity: 1.6%
Hs-578T [20]
  Ratio IC50: 100
[21]
  Ratio: 100
[22]
  inhibition: Active
Hs-578T [23]
  Ratio: 100
MDA-MB-231 [24]
  Activity: 3.1%
[25]
  Ratio: 100
MDA-MB-231 [4]
  IC50: 0.28 mM
MDA-MB-231 [26]
  inhibition in vivo at 50 mg/kg: 17.4%
MDA-MB-231 [27]
  Ratio: 5
Hs-578T [12]
  Activity: Dose-dependent effect
Mus musculus [28]
  Activity: Non-toxic
MDA-MB-231 [29]
  inhibition in vivo at 100 mg/kg: 27.9%
MDA-MB-231 [30]
  Activity: 17%
Hs-578T [14]
  Activity: Dose-dependent effect
MDA-MB-231 [31]
  viability at 100 µM: 78.4%
Hs-578T [32]
  Activity: inactive

## CN(C)C(=N)NC(=N)N.NCCCC(=O)O [listing 2 of 2 here]
Hs-578T [33]
  Activity: Dose-dependent effect

## N=C(N)NC(=N)NCCc1ccccc1 [PHENFORMIN ACETIC ACID SALT]
Hs-578T [2]
  IC50: 0.9 mM
MDA-MB-231 [4]
  IC50: 1.68 mM
